In ChEMBL document CHEMBL1926616, “Design, synthesis and biological evaluation of novel glycosylated diphyllin derivatives as topoisomerase II inhibitors” (Eur J Med Chem, 2012):
Activity calls are given as the source filed them. The rule behind the calls is not given here.

Columns and labels:
KB [1] = experiment: Resistance index, ratio of IC50 for vincristine-selected multi drug-resistant human KB cells to IC50 for human KB cells; type: functional
How it was run: (§1)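 Resistance factor is the IC50 in the resistant line divided by the IC50 in the parental line. Both IC50s come from 72 h SRB/MTT growth-inhibition assays, derived by the Logit method from at least 3 independent tests.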

HL-60 [2] = experiment: Induction of apoptosis in human HL60 cells assessed as DNA fragmentation at 10 uM after 36 hrs by gel electrophoresis; type: functional, cell-based
How it was run: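 HL-60 cells were seeded and exposed to compound for 36 h. Harvested cells were lysed with an equal volume of 1.2% SDS, and the fragmented DNA was extracted and resolved by gel electrophoresis.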

MCF7 = experiment: Cytotoxicity against human MCF7 cells after 72 hrs by sulforhodamine B and MTT assay; type: functional, cell-based; conditions: MCF7, 72 h
How it was run: (§2)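 Log-phase cells were plated overnight and exposed for 72 h to a 5-concentration gradient, in triplicate wells. SRB arm: 10% cold TCA fixation for 1 h at 4 °C, 4 mg/ml SRB in 1% acetic acid for 15 min, dye dissolved in 10 mM Tris-HCl, read at 520 nm. MTT arm: 5 mg/mL MTT for 4 h at 37 °C, SDS-isobutanol-HCl solubilisation for 12–20 h, read at 570 nm. IC50 by Logit method from at least 3 independent tests.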

HCT-116 [3] = experiment: Cell cycle arrest in human HCT116 cells assessed as accumulation at G2/M phase at 1 to 10 uM after 24 hrs using propidium iodide stain by FACS-flow cytometry; type: functional, cell-based
HL-60 [4] = experiment: Cell cycle arrest in human HL60 cells assessed as accumulation at G2/M phase at 10 uM after 24 hrs using propidium iodide stain by FACS-flow cytometry (reference value: 22.6%); type: functional
HCT-116 [5] = experiment: Cell cycle arrest in human HCT116 cells assessed as accumulation at G2/M phase after 24 hrs using propidium iodide stain by FACS-flow cytometry; type: functional, cell-based
HL-60 [6] = experiment: Cell cycle arrest in human HL60 cells assessed as accumulation at G0/G1 phase at 1 uM after 24 hrs using propidium iodide stain by FACS-flow cytometry (reference value: 39%); type: functional
HL-60 [7] = experiment: Cell cycle arrest in human HL60 cells assessed as accumulation at G0/G1 phase after 24 hrs using propidium iodide stain by FACS-flow cytometry; type: functional, cell-based
HL-60 [8] = experiment: Cell cycle arrest in human HL60 cells assessed as accumulation at G2/M phase at 1 uM after 24 hrs using propidium iodide stain by FACS-flow cytometry (reference value: 22.6%); type: functional
K562 [9] = experiment: Resistance index, ratio of IC50 for adriamycin-selected multi drug-resistant human K562 cells to IC50 for human K562 cells; type: functional; how it was run: as §1
HL-60 [10] = experiment: Cell cycle arrest in human HL60 cells assessed as accumulation at G2/M phase after 24 hrs using propidium iodide stain by FACS-flow cytometry; type: functional, cell-based
HL-60 [11] = experiment: Cell cycle arrest in human HL60 cells assessed as accumulation at G0/G1 phase at 10 uM after 24 hrs using propidium iodide stain by FACS-flow cytometry (reference value: 39%); type: functional
HCT-116 [12] = experiment: Cell cycle arrest in human HCT116 cells assessed as accumulation at G0/G1 phase at 1 to 10 uM using propidium iodide stain by FACS-flow cytometry; type: functional, cell-based; conditions: TDE = time-dependent effect
HL-60 [13] = experiment: Cell cycle arrest in human HL60 cells assessed as accumulation at S phase at 10 uM after 24 hrs using propidium iodide stain by FACS-flow cytometry (reference value: 38.4%); type: functional
[14] = molecular target: DNA topoisomerase 2-alpha (Homo sapiens) (UniProt P11388); experiment: Inhibition of human topoisomerase 2-mediated decatenation of kinetoplast DNA at 100 uM after 15 mins by agarose gel electrophoresis
Sequence of DNA topoisomerase 2-alpha (Homo sapiens) (P11388 whole entry): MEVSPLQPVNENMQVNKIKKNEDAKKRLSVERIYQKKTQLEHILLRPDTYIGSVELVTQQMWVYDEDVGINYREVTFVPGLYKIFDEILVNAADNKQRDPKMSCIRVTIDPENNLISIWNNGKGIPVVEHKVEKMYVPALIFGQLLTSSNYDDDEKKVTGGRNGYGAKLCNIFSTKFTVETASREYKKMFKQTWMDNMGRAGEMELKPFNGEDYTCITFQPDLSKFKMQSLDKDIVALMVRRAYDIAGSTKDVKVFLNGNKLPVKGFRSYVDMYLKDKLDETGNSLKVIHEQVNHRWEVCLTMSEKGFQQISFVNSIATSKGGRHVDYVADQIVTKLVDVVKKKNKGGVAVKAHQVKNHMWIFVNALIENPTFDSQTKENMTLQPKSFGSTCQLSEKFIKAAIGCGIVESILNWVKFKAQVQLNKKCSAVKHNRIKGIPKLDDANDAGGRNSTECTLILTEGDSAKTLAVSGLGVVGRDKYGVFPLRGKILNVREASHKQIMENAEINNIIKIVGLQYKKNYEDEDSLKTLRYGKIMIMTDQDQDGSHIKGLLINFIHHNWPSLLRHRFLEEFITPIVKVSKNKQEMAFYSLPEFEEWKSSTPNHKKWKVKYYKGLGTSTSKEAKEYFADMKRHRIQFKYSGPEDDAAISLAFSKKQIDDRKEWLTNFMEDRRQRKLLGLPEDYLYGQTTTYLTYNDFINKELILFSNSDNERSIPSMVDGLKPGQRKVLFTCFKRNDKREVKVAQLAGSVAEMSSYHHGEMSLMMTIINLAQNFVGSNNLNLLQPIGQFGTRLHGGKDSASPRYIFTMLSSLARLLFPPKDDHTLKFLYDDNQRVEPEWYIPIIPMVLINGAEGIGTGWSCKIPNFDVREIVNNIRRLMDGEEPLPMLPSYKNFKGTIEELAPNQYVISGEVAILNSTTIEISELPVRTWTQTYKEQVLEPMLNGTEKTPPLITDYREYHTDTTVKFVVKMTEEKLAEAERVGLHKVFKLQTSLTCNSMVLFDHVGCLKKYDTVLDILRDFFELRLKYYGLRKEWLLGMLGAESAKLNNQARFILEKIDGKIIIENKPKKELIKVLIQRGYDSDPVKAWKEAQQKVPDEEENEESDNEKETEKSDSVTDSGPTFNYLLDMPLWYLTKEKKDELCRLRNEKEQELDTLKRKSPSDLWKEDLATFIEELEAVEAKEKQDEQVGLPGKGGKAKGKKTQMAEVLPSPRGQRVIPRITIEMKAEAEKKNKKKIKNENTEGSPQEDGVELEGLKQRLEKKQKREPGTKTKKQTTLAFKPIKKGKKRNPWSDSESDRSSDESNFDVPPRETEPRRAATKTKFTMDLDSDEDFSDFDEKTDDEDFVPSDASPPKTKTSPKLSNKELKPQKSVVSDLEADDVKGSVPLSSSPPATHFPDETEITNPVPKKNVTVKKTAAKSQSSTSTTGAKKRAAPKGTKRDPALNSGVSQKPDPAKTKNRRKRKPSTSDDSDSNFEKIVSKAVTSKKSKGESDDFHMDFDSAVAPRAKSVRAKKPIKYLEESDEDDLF
How it was run: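 ATP-dependent kDNA decatenation by 1 unit Topo II in 50 mM Tris-HCl pH 7.7, 50 mM KCl, 5 mM MgCl2, 1 mM ATP, 0.5 mM DTT, 0.5 mM EDTA and BSA, run for 15 min at 37 °C. Stopped with 10% SDS, then run on 1% agarose in TAE at 4 V/cm for 1 h and stained with ethidium bromide.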

HL-60 [15] = experiment: Cell cycle arrest in human HL60 cells assessed as accumulation at S phase at 1 uM after 24 hrs using propidium iodide stain by FACS-flow cytometry (reference value: 38.4%); type: functional
KB [16] = experiment: Cytotoxicity against human KB cells after 72 hrs by sulforhodamine B and MTT assay; type: functional, cell-based; how it was run: as §2
HCT-116 [17] = experiment: Cell cycle arrest in human HCT116 cells assessed as accumulation at G0/G1 phase at 1 to 10 uM after 24 hrs using propidium iodide stain by FACS-flow cytometry; type: functional, cell-based
HCT-116 [18] = experiment: Cell cycle arrest in human HCT116 cells assessed as accumulation at G0/G1 phase after 24 hrs using propidium iodide stain by FACS-flow cytometry; type: functional, cell-based
K562 [19] = experiment: Cytotoxicity against human K562 cells after 72 hrs by sulforhodamine B and MTT assay; type: functional, cell-based; conditions: K562, 72 h
How it was run: (§3)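 Log-phase cells were seeded, preincubated (overnight for SRB, 24 h for MTT), then given a five-concentration gradient in triplicate wells for 72 h. For MTT, reagent was added for 4 h at 37 °C, solubilized in SDS-isobutanol-HCl for 12-20 h, and read at 570 nm. IC50 was derived by the Logit method from at least 3 independent tests.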

K562 [20] = experiment: Cytotoxicity against adriamycin-selected multi drug-resistant human K562 cells after 72 hrs by sulforhodamine B and MTT assay; type: functional, cell-based; conditions: K562, 72 h; how it was run: as §3
HCT-116 [21] = experiment: Cell cycle arrest in human HCT116 cells assessed as accumulation at G2/M phase at 1 to 10 uM using propidium iodide stain by FACS-flow cytometry; type: functional, cell-based; conditions: TDE = time-dependent effect
KB [22] = experiment: Cytotoxicity against vincristine-selected multi drug-resistant human KB cells after 72 hrs by sulforhodamine B and MTT assay; type: functional, cell-based; how it was run: as §3
HL-60 [23] = experiment: Cell cycle arrest in human HL60 cells assessed as accumulation at G0/G1 phase at 1 to 10 uM using propidium iodide stain by FACS-flow cytometry; type: functional, cell-based; conditions: TDE = time-dependent effect
HL-60 [24] = experiment: Cell cycle arrest in human HL60 cells assessed as accumulation at G2/M phase at 1 to 10 uM using propidium iodide stain by FACS-flow cytometry; type: functional, cell-based; conditions: TDE = time-dependent effect
HCT-116 [25] = experiment: Cytotoxicity against human HCT116 cells after 72 hrs by sulforhodamine B and MTT assay; type: functional, cell-based; conditions: HCT-116, 72 h; how it was run: as §2

| SMILES | Ratio IC50 (KB [1]) | Activity (HL-60 [2]) | IC50 (MCF7) [nM] | Activity (HCT-116 [3]) | Activity (HL-60 [4]) [%] | Activity (HCT-116 [5]) | Activity (HL-60 [6]) [%] | Activity (HL-60 [7]) | Activity (HL-60 [8]) [%] | Ratio IC50 (K562 [9]) | Activity (HL-60 [10]) | Activity (HL-60 [11]) [%] | Activity (HCT-116 [12]) | Activity (HL-60 [13]) [%] | inhibition [14] | Activity (HL-60 [15]) [%] | IC50 (KB [16]) [nM] | Activity (HCT-116 [17]) | Activity (HCT-116 [18]) | IC50 (K562 [19]) [nM] | other results |
| --- | --- | --- | --- | --- | --- | --- | --- | --- | --- | --- | --- | --- | --- | --- | --- | --- | --- | --- | --- | --- | --- |
| COc1cc2c(O[C@@H]3OC[C@@H](O)[C@H](O)[C@H]3O)c3c(c(-c4ccc5c(c4)OCO5)c2cc1OC)C(=O)OC3 | 2.9 | Active | 1550 | Active | 19.2 | Dose-dependent effect | 45.6 | Dose-dependent effect | 18.9 | 13.4 | Dose-dependent effect | 47 | tde | 33.8 | inactive | 35.5 | 410 | Active | Dose-dependent effect | 4400 | IC50 (K562 [20]): 58800 nM; Activity (HCT-116 [21]): tde; IC50 (KB [22]): 1190 nM; Activity (HL-60 [23]): tde; Activity (HL-60 [24]): tde; IC50 (HCT-116 [25]): 820 nM |
| COc1cc2c(O[C@@H]3O[C@H](C)[C@@H](O)[C@H](O)[C@H]3O)c3c(c(-c4ccc5c(c4)OCO5)c2cc1OC)C(=O)OC3 [PATENTIFLORIN A] | 6.2 | Active | 440 | Active | 22.8 | Dose-dependent effect | 45.9 | Dose-dependent effect | 16.1 | 11.3 | Dose-dependent effect | 54.4 | tde | 22.8 | inactive | 38 | 93 | Active | Dose-dependent effect | 1430 | IC50 (K562 [20]): 16100 nM; Activity (HCT-116 [21]): tde; IC50 (KB [22]): 573 nM; Activity (HL-60 [23]): tde; Activity (HL-60 [24]): tde; IC50 (HCT-116 [25]): 990 nM |
